Experiments:
Type in all cases: functional
[1] = tested on: L1210; test: Dose required to inhibit the RNA synthesis in leukemia L1210 cells; settings: Mus musculus, read-out: ED50 (the source's name)
[2] = tested on: Mus musculus; test: Compound was evaluated for antitumor activity in mice injected intraperitoneal with leukemia P-388 cells, treated on days 5, 9, and 13th day at 3.24 mg/kg
In short: (§1)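 Mice received leukemia P-388 cells intraperitoneally on day 0. The specified dose was then given ip on days 5, 9 and 13. Read-out was % T/C, the survival time of treated mice relative to untreated controls. A T/C of 120% or more was defined as active.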

[3] = tested on: Mus musculus; test: Compound was evaluated for antitumor activity in mice injected intraperitoneal with leukemia P-388 cells, treated on days 5, 9, and 13th day at 6 mg/kg; in short: as §1
[4] = organism: Rattus norvegicus; test: Compound was evaluated for augmentation of rat liver microsomal oxygen consumption relative to doxorubicin
[5] = tested on: Mus musculus; test: Compound was evaluated for antitumor activity in mice injected intraperitoneal with leukemia P-388 cells, treated on days 5, 9, and 13th day at 9.6 mg/kg; in short: as §1
[6] = tested on: Mus musculus; test: Compound was evaluated for antitumor activity in mice injected intraperitoneal with leukemia P-388 cells, treated on days 5, 9, and 13th day at 9 mg/kg; in short: as §1
[7] = tested on: Mus musculus; test: Compound was evaluated for antitumor activity in mice injected intraperitoneal with leukemia P-388 cells, treated on days 5, 9, and 13th day at 16 mg/kg; in short: as §1
[8] = tested on: Mus musculus; test: Compound was evaluated for antitumor activity in mice injected intraperitoneal with leukemia P-388 cells, treated on days 5, 9, and 13th day at 3.46 mg/kg; in short: as §1
[9] = tested on: Mus musculus; test: Compound was evaluated for antitumor activity in mice injected intraperitoneal with leukemia P-388 cells, treated on days 5, 9, and 13th day at 12 mg/kg; in short: as §1
[10] = tested on: Mus musculus; test: Compound was evaluated for antitumor activity in mice injected intraperitoneal with leukemia P-388 cells, treated on days 5, 9, and 13th day at 1.5 mg/kg; in short: as §1
[11] = tested on: Mus musculus; test: Compound was evaluated for antitumor activity in mice injected intraperitoneal with leukemia P-388 cells, treated on days 5, 9, and 13th day at 1.94 mg/kg; in short: as §1
[12] = tested on: Nucleic Acid; test: Thermal denaturation for stabilization of helical DNA by the compound
[13] = tested on: L1210; test: Dose required to inhibit the DNA synthesis in leukemia L1210 cells; settings: Mus musculus, read-out: ED50 (the source's name)
[14] = tested on: Mus musculus; test: Compound was evaluated for antitumor activity in mice injected intraperitoneal with leukemia P-388 cells, treated on days 5, 9, and 13th day at 3 mg/kg; in short: as §1
[15] = tested on: Mus musculus; test: Compound was evaluated for antitumor activity in mice injected intraperitoneal with leukemia P-388 cells, treated on days 5, 9, and 13th day at 5.76 mg/kg; in short: as §1
[16] = tested on: Mus musculus; test: Compound was evaluated for antitumor activity in mice injected intraperitoneal with leukemia P-388 cells, treated on days 5, 9, and 13 th day at 24 mg/kg; in short: as §1
[17] = tested on: Mus musculus; test: Compound was evaluated for antitumor activity in mice injected intraperitoneal with leukemia P-388 cells, treated on days 5, 9, and 13th day at 5.4 mg/kg; in short: as §1
[18] = tested on: Mus musculus; test: Compound was evaluated for antitumor activity in mice injected intraperitoneal with leukemia P-388 cells, treated on days 5, 9, and 13 th day at 16 mg/kg; in short: as §1
[19] = tested on: Mus musculus; test: Compound was evaluated for antitumor activity in mice injected intraperitoneal with leukemia P-388 cells, treated on days 5, 9, and 13 th day at 4 mg/kg; in short: as §1
[20] = tested on: Mus musculus; test: Compound was evaluated for antitumor activity in mice injected intraperitoneal with leukemia P-388 cells, treated on days 5, 9, and 13 th day at 1 mg/kg; in short: as §1
[21] = tested on: Mus musculus; test: Compound was evaluated for antitumor activity in mice injected intraperitoneal with leukemia P-388 cells, treated on days 5, 9, and 13 th day at 2 mg/kg; in short: as §1
[22] = tested on: Mus musculus; test: Compound was evaluated for antitumor activity in mice injected intraperitoneal with leukemia P-388 cells, treated on days 5, 9, and 13 th day at 8 mg/kg; in short: as §1
[23] = tested on: Mus musculus; test: Compound was evaluated for antitumor activity in mice injected intraperitoneal with leukemia P-388 cells, treated on days 5, 9, and 13th day at 12.5 mg/kg; in short: as §1
[24] = tested on: Mus musculus; test: Compound was evaluated for antitumor activity in mice injected intraperitoneal with leukemia P-388 cells, treated on days 5, 9, and 13th day at 25 mg/kg; in short: as §1
[25] = tested on: Mus musculus; test: Compound was evaluated for antitumor activity in mice injected intraperitoneal with leukemia P-388 cells, treated on days 5, 9, and 13th day at 6.25 mg/kg; in short: as §1
[26] = tested on: Mus musculus; test: Compound was evaluated for antitumor activity in mice injected intraperitoneal with leukemia P-388 cells, treated on days 5, 9, and 13 th day at 50 mg/kg; in short: as §1
[27] = tested on: Mus musculus; test: Compound was evaluated for antitumor activity in mice injected intraperitoneal with leukemia P-388 cells, treated on days 5, 9, and 13th day at 2 mg/kg; in short: as §1
[28] = tested on: Mus musculus; test: Compound was evaluated for antitumor activity in mice injected intraperitoneal with leukemia P-388 cells, treated on days 5, 9, and 13th day at 4 mg/kg; in short: as §1
[29] = tested on: Mus musculus; test: Compound was evaluated for antitumor activity in mice injected intraperitoneal with leukemia P-388 cells, treated on days 5, 9, and 13th day at 8 mg/kg; in short: as §1

**Q.** `COc1cccc2c1C(=N)c1c(O)c3c(c(O)c1C2=O)C[C@@](O)(C(C)=O)C[C@@H]3OC1CC(N)C(O)C(C)O1.Cl` (stereo partly specified) was tested. Which EC50 [1] did it give?
**A.** 1300 nM

**Q.** And the T/C [2]?
**A.** 150%

**Q.** And the T/C [3]?
**A.** 124%

**Q.** What about the Augmentation [4] of the same compound?
**A.** 8.2%

**Q.** And the T/C [5]?
**A.** 180%

**Q.** And the T/C [6]?
**A.** 157%

**Q.** What about the T/C [7] of the same compound?
**A.** 140%

**Q.** And the T/C [8]?
**A.** 177%

**Q.** And the T/C [9]?
**A.** 116%

**Q.** What about the T/C [10] of the same compound?
**A.** 126%

**Q.** And the T/C [11]?
**A.** 137%

**Q.** What about the ΔTm [12] of the same compound?
**A.** 6.2 °C

**Q.** And the EC50 [13]?
**A.** 1600 nM

**Q.** And the T/C [14]?
**A.** 130%

**Q.** And the T/C [15]?
**A.** 186%

**Q.** What about the T/C [16] of the same compound?
**A.** 126%

**Q.** And the T/C [17]?
**A.** 161%

**Q.** Which results are given for `COc1cccc2c1C(=O)c1c(O)c3c(c(O)c1C2=O)C[C@@](O)(C(=O)CO)C[C@@H]3O[C@H]1C[C@H](N)[C@H](O)[C@H](C)O1.Cl` [DOXORUBICIN HYDROCHLORIDE]?
**A.** EC50 [1]: 700 nM; T/C [18]: 125%; Augmentation [4]: 100%; T/C [19]: 144%; ΔTm [12]: 13.4 °C; EC50 [13]: 1500 nM; T/C [20]: 123%; T/C [21]: 130%; T/C [22]: 162%

**Q.** Which EC50 [1] does the source give for `COc1cccc2c1C(=N)c1c(O)c3c(c(O)c1C2=O)C[C@@](O)(C(=O)CO)C[C@@H]3OC1CC(N)C(O)C(C)O1.Cl` (stereo partly specified) here?
**A.** 2100 nM

**Q.** And the Augmentation [4]?
**A.** 7.5%

**Q.** What about the T/C [23] of the same compound?
**A.** 132%

**Q.** What about the T/C [24] of the same compound?
**A.** 155%

**Q.** What about the T/C [25] of the same compound?
**A.** 122%

**Q.** What about the ΔTm [12] of the same compound?
**A.** 6.9 °C

**Q.** And the EC50 [13]?
**A.** 2000 nM

**Q.** And the T/C [26]?
**A.** 173%

**Q.** What does the source list for `COc1cccc2c1C(=O)c1c(O)c3c(c(O)c1C2=O)C[C@@](O)(C(C)=O)C[C@@H]3O[C@H]1C[C@H](N)[C@H](O)[C@H](C)O1.Cl` [DAUNORUBICIN HYDROCHLORIDE]?
**A.** EC50 [1]: 300 nM; T/C [27]: 123%; T/C [18]: 123%; Augmentation [4]: 109%; T/C [28]: 126%; T/C [29]: 129%; EC50 [13]: 1000 nM

From ChEMBL document CHEMBL1121844, “Synthesis and preliminary antitumor evaluation of 5-iminodoxorubicin” (1981)
